Assay [1] has as its system HEp-2 cell viability, luminescence (CellTiter-Glo). In words: viability of uninfected HEp-2 cells – cell-based, CellTiter-Glo luminescence, synthesized compounds, set 11, cytotoxicity control for RSV inhibitor project, dose response (AID 540266). The method in brief:
(§1)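 material = HEp-2 human cell line, uninfected (no virus added) | replication = triplicate wells | evaluation = % viability versus median cell controls, CC50 via 0–100-bounded 4-parameter fit | dosing = 8 doses, 1:2 steps, 0.5% DMSO | buffer or medium = DMEM/F12 with FBS | technique = CellTiter-Glo luminescence | incubation = compound exposure of cells for 6 days at 37 °C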

Assay in assay [2]: as above
As to conditions: HEp-2 cell viability, luminescence (CellTiter-Glo); at 200 µM (top of the series). The method in brief:
as §1

Several values for one entry are separate records, joined by “and”; a condition that tells them apart may be missing. Equal entries are not always repeated. Activity calls are given as the source filed them.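 Rule for the calls: active = any dose giving under 70% viability, per first replicate; inactive = the rest.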

`Cc1ccc(Cn2c(=O)n(Cc3ccc(C(=O)NCCCN(C)C)cc3)c(=O)c3ccccc32)cc1`: the 50% cytotoxic concentration (CC50) in assay [1] was 15.1 µM.

Take `COCCCNC(=O)c1ccc(Cn2c(=O)c3ccccc3n(Cc3ccccc3Br)c2=O)cc1`: the CC50 in assay [1] is 7.99 µM.

On to `Cc1ccc(Cn2c(=O)n(Cc3ccc(C(=O)NCCCOC(C)C)cc3)c(=O)c3ccccc32)cc1`, for which, in assay [1], the CC50 is 19.1 µM.

As to `COCCCNC(=O)c1ccc(Cn2c(=O)c3ccccc3n(Cc3ccc(F)cc3)c2=O)cc1`, in assay [1], the CC50 was 7.09 µM.

Take `COCCCNC(=O)c1ccc(Cn2c(=O)c3ccccc3n(Cc3ccc(C(F)(F)F)cc3)c2=O)cc1`: the CC50 in assay [1] is 79.2 µM.

As to `COCCCNC(=O)c1ccc(Cn2c(=O)c3ccccc3n(Cc3ccc(Br)cc3)c2=O)cc1`, in assay [1], the CC50 was 138 µM.

Regarding `Cc1ccc(C)c(NC(=O)[C@@H]2CCCN2S(=O)(=O)c2cccc3cccnc23)c1`, the CC50 in assay [1] is 34.7 µM and 32.9 µM.

With `COCCCNC(=O)c1ccc(Cn2c(=O)c3ccccc3n(Cc3cccc(Br)c3)c2=O)cc1`, the CC50 in assay [1] is 3.32 µM.

`COCCCNC(=O)c1ccc(Cn2c(=O)c3ccccc3n(Cc3ccccc3F)c2=O)cc1`: in assay [1], the CC50 was 7.1 µM.

In the case of `Cc1ccc(Cn2c(=O)n(Cc3ccc(C(=O)NC(C)(C)C)cc3)c(=O)c3ccccc32)cc1`, the CC50 in assay [1] is 12.1 µM.

Regarding `COCCCNC(=O)c1ccc(Cn2c(=O)c3ccccc3n(Cc3ccc([N+](=O)[O-])cc3)c2=O)cc1`, the CC50 in assay [1] is 113 µM.

As to `Cc1ccc(Cn2c(=O)n(Cc3ccc(C(=O)Nc4ccncc4)cc3)c(=O)c3ccccc32)cc1`, the viability in assay [2] is 84% (inactive).

As to `CCOCCCNC(=O)c1ccc(Cn2c(=O)c3ccccc3n(Cc3ccc(C)cc3)c2=O)cc1`, the CC50 in assay [1] was 8.5 µM.

For the compound `COCCCNC(=O)c1ccc(Cn2c(=O)c3ccccc3n(Cc3ccc(C)c(C(F)(F)F)c3)c2=O)cc1`, the CC50 in assay [1] was 71.3 µM.

Regarding `COCCCNC(=O)c1ccc(Cn2c(=O)c3ccccc3n(Cc3ccc(OC)cc3)c2=O)cc1`, the CC50 in assay [1] was 149 µM.

A word on the CC50: it is the concentration giving 50% cytotoxicity. The term viability denotes a read-out of living cells in per cent, often relative to untreated cells.

The record behind these values is PubChem BioAssay AID540266 (Southern Research Specialized Biocontainment Screening …, 2011).
